Compound activity: PubChem BioAssay, several laboratories
Gli-Sufu antag: Gli-Sufu pathway antagonism | Sufu-KO-LIGHT fibroblasts, Gli luciferase reporter luminescence | inhibition, % at 5 µM | 0.74% of 340,000 active | AID 588413;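 active means inhibition above about 55%, limit read from the data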;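 further: 0% = DMSO-treated cells and 100% = wells with medium but no cells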
697 NFkB inh: inhibitors of the PMA/ionomycin-induced NF-kB reporter in 697 B cells | 697 B-cell NF-kB luciferase reporter, 16 h | inhibition, % at 4 µM | 0.33% of 330,000 active | AID 435022; in the data active means inhibition above about 35%
XBP1 UPR activ: activators of adaptive arm of unfolded protein response (XBP1); activation, % at 20 µM; CHO-XBP1 luciferase reporter, IRE1-XBP1 UPR activation, luminescence; percent of tunicamycin response, DMSO as zero; 0.33% of 330,000 active;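 active means versus positive control, 20 µM dose yields 30% or more activation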;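 further: 100% = tunicamycin at 10 µg/mL and 0% = DMSO only wells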
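assay system = CHO-XBP1 luciferase reporter cells | amount = 1000 cells/well | buffer or medium = F12 plus 10% FBS | compound dosing = single point, 20 µM final compound, 1% DMSO | incubation = 16-18 h cell attachment at 37 °C, then 6 h compound exposure | detection = Steady-Glo luminescence read | controls = tunicamycin 10 µg/mL and vehicle-only wells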
Jurkat NFkB inh: lowers PMA/ionomycin-induced NF-kB signal in Jurkat cells. PMA/ionomycin-induced NF-kB luciferase reporter, luminescence. inhibition, % at 4 µM. 0.53% of 330,000 active; in the data active means inhibition above about 50%
CHOP UPR activ: apoptotic UPR (CHOP) activation; CHO-CHOP luciferase reporter, luminescence; percent of tunicamycin response over DMSO baseline; activation, % at 10 µM; 0.34% of 330,000 active; AID 449763;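 active means at 10 µM dose, activation of 40% or more, normalized to positive control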;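 further: 100% = tunicamycin at 10 µg/mL and 0% = DMSO alone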
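Material: CHO-CHOP cells, stable luciferase reporter of PERK-eIF2a-CHOP signalling; quantity: 500 reporter cells seeded per well; buffer or medium: F12 medium containing 10% fetal bovine serum; compound: one dose, 10 µM in 0.5% DMSO; incubation: 6 h compound treatment, 37 °C; measured by: Steady-Glo luciferase luminescence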
CHOP inhibitor: CHOP inhibition in unfolded protein response. CHO-K1 CHOP-promoter luciferase, tunicamycin-induced, 15-18 h. 3.8% of 220,000 active. inhibition, % at 10 µM. AID 2732;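 active means compounds that reduced the stress-induced luciferase reporter signal by more than about 70% of percent inhibition, limit read from the data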;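 further: 0% = tunicamycin plus vehicle and 100% = wells without tunicamycin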
CHOP confirm: confirmation of CHOP induction inhibitors | shares compounds with CHOP inhibitor | 45% of 2,100 active | CHO-CHOP promoter luciferase reporter, tunicamycin-induced, luminescence | inhibition, % at 10 µM;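 active means mean of three repeat readings of reporter signal inhibition above a set limit, cut at about 70% in these data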;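 further: 0% = tunicamycin plus vehicle and 100% = wells lacking tunicamycin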
Jurkat NFkB conf: lowers PMA/ionomycin-induced NF-kB signal in Jurkat cells | shares compounds with Jurkat NFkB inh | Jurkat NF-kB luciferase, 16 h | inhibition, % at 4 µM | 27% of 2,700 active | AID 435020;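 active means inhibition reaching about 45% at 4 µM in either replicate, limit read from the data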;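 further: plate controls were PMA/ionomycin stimulated DMSO wells for no effect and unstimulated DMSO wells for full effect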
697 NFkB conf: inhibitors of the PMA/ionomycin-induced NF-kB reporter in 697 B cells, retest; 697 B-cell NF-kB luciferase, 16 h; shares compounds with 697 NFkB inh; inhibition, % at 4 µM; 35% of 2,000 active; in the data active means inhibition mostly above about 28%, no sharp cut-off; inactive means mostly below about 22%
UPR CHOP confirm: confirmation of apoptotic unfolded protein response (CHOP) activators; shares compounds with CHOP UPR activ; CHO-CHOP cells, CHOP-luciferase reporter luminescence; percent of tunicamycin response, DMSO as zero; activation, % at 10 µM; 64% of 1,000 active; AID 463112; in the data active means activation above about 33%;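 further: 0% = DMSO wells and 100% = tunicamycin 10 µg/mL wells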
UPR XBP1 confirm: confirmation of adaptive unfolded protein response (XBP1) activators; CHO-XBP1 IRE1-XBP1 luciferase reporter, luminescence; activation, % at 20 µM; AID 485299; 63% of 1,000 active; shares compounds with XBP1 UPR activ;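 active means reporter signal at least 30% of the positive control's activation in two or more of four replicate wells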;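 further: plate controls were DMSO negative control for no effect and tunicamycin 10 µg/mL positive control for full effect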
* = called active by the depositor; · = no result shown. In the library only some 3.9% were active in any assay of this set; here they are far more common.

SMILES | Gli-Sufu antag | 697 NFkB inh | XBP1 UPR activ | Jurkat NFkB inh | CHOP UPR activ | CHOP inhibitor | CHOP confirm | UPR XBP1 confirm | others
CCOc1ccc(N(CC(=O)Nc2cccc(Br)c2)S(C)(=O)=O)cc1 | -3 | 7 | -6 | -5 | 3 | · | · | ·
Cc1cccc2c1cnn2C(=O)Nc1ccccc1Cl | -76 | -35 | -3 | -58 | 5 | · | · | ·
Cc1cc(C)cc(NC(=O)/C(C#N)=C/c2cn(CC(=O)NCc3ccco3)c3ccccc23)c1 | 35 | 41* | 152* | 2 | 276* | 106* | 106* | 295* | 697 NFkB conf=-9;UPR CHOP confirm=44*
Cc1nc(SCC(=O)Nc2ccc(F)cc2)c(C#N)c(C)c1CC(=O)c1ccc(Br)cc1 | 3 | 24 | 98* | 26 | 57* | 103* | 97* | 68* | UPR CHOP confirm=35*
CCc1ccc(OCc2nc(-c3ccccn3)no2)c(Br)c1 | -87 | -352 | -3 | -112 | -2 | 51 | · | · | 697 NFkB conf=-310
Cc1ccc(Nc2nc(NCc3ccco3)c3ccccc3n2)cc1 | 34 | -283 | 61* | -51 | 22 | 106* | 115* | 72* | 697 NFkB conf=-253
CCCCCCCCCn1c2c(c(=N)c3c1CCC3)CCCC2 | 88* | 58* | 44* | 97* | 72* | 106* | 0 | 44* | Jurkat NFkB conf=81*;697 NFkB conf=-13;UPR CHOP confirm=79*
O=C1COc2ccc(C(=O)CCl)cc2N1 | 7 | 10 | -6 | 2 | 148* | 101* | 18 | · | UPR CHOP confirm=-7
O=C(O)C1(S(=O)(=O)c2ccc(Cl)cc2)CCC1 | -12 | 5 | 3 | -5 | 0 | · | · | ·
COc1ccc2cc(C)c3nnc(SCC(=O)Nc4nc(-c5ccc(F)cc5)cs4)n3c2c1 | -8 | 1 | 216* | 5 | 160* | 105* | 7 | 216* | UPR CHOP confirm=88*
COC(=O)CSC1=C(C#N)C(=O)NC(c2ccccc2)S1 (configuration not stated) | 3 | -1 | -3 | -9 | 88* | 99* | 51 | · | UPR CHOP confirm=29
CCc1cc2c(C)ccc(C)c2nc1SCC(=O)Nc1c[nH]c(=O)[nH]c1=O | -1 | 20 | 52* | -7 | 0 | 101* | 40 | 37*
CCC1(c2ccc(F)cc2)NC(=O)N(CC(=O)Nc2ccc(-c3nc4ccc(C)cc4s3)cc2)C1=O (configuration not stated) | -115 | -178 | 36* | -186 | 2 | 101* | 74* | 32* | Jurkat NFkB conf=-82
O=C1CCCc2nc3c(cc21)C(O)Oc1c-3ccc2ccccc12 (configuration not stated) | -77 | -208 | 5 | -156 | 5 | -21 | · | · | Jurkat NFkB conf=-66
CC(C)(C)c1ccc(/C=C/C(=O)Nc2nncs2)cc1 | -56 | -11 | 2 | -171 | 6 | -19 | · | · | Jurkat NFkB conf=-113
Cc1nn(-c2ccccc2)c(C)c1/C=N/NC(=O)c1cc(C2CC2)[nH]n1 | -2 | 11 | 6 | -6 | 1 | 25 | · | ·
c1ccc2sc(-c3ccc4c(c3)OCO4)nc2c1 | -70 | -361 | -6 | -144 | -5 | 12 | · | · | 697 NFkB conf=-242
CCOc1ccccc1C1CC(=O)Nc2cc3c(cc21)OCO3 (configuration not stated) | 21 | -1 | 4 | 63* | -3 | · | · | · | Jurkat NFkB conf=60*
COc1ccc(-c2ccnc3nc(-n4cccc4)nn23)cc1 | -6 | 15 | 4 | 12 | 2 | 33 | · | ·
Cc1noc(C)c1COc1ccc(CC(=O)NCCc2ccccn2)cc1 | 14 | 14 | -3 | -13 | 0 | · | · | ·
Cc1cc(C)c(C(CC(=O)c2cccs2)C(C#N)C#N)c(C)c1 (configuration not stated) | -4 | -33 | -1 | -65 | 47* | 103* | 58 | · | UPR CHOP confirm=95*
Cc1c(CCO)c(=O)n2c([nH]c3ccccc32)c1C#N | 7 | 8 | -5 | 11 | -2 | · | · | ·
CCn1c2ccccc2c2cc(NC(=O)C(C)OC(=O)c3ccc(NC(=O)CC#N)cc3)ccc21 (configuration not stated) | -6 | 11 | 22 | 0 | 2 | · | · | ·
O=C(Nc1nc2ccccc2s1)c1ccc(F)cc1 | -131 | -343 | -3 | -150 | 1 | 26 | · | · | 697 NFkB conf=-351
CS(=O)(=O)c1nc(-c2ccc(Br)cc2)cc(-c2ccccc2)c1C#N | 9 | 22 | 11 | 29 | 279* | 108* | -30 | · | UPR CHOP confirm=130*
SMILES | Gli-Sufu antag | 697 NFkB inh | XBP1 UPR activ | Jurkat NFkB inh | CHOP UPR activ | CHOP inhibitor | CHOP confirm | UPR XBP1 confirm | others
O=C(Nc1ccc2ccccc2n1)c1ccccc1Cl | -105 | -287 | -4 | -107 | 1 | · | · | · | 697 NFkB conf=-255
CN(C)/N=C/c1ccc(Sc2ccc([N+](=O)[O-])cc2[N+](=O)[O-])o1 | 10 | 4 | 4 | -5 | 7 | -90 | · | ·
Cc1cccc(NC(=O)CSc2nc(C)c(CC(=O)c3ccc(Br)cc3)c(C)c2C#N)c1C | -4 | 16 | 48* | -6 | 28 | 103* | 106* | 98*
O=c1[nH]c(CSc2ncc(C(F)(F)F)cc2Cl)nc2ccccc12 | -16 | -11 | 4 | -11 | 1 | -4 | · | ·
Cc1csc2nc(COC(=O)c3ccc(Cl)c([N+](=O)[O-])c3)cc(=O)n12 | -13 | 24 | 71* | 53* | 17 | · | · | 3 | Jurkat NFkB conf=26
Cc1ccc(C)c(NC(=O)/C(C#N)=C/c2cn(CC(=O)NCc3ccco3)c3ccccc23)c1 | 4 | 14 | 224* | 2 | 111* | 106* | 58 | 16 | UPR CHOP confirm=51*
Cc1ccc(-c2nc3cc(NC(=O)C(C)C)ccc3o2)cc1 | 1 | -422 | -4 | -222 | 2 | 33 | · | · | Jurkat NFkB conf=-142;697 NFkB conf=-439
NS(=O)(=O)c1ccc(N/N=C2/CCCCC2C2CCCCC2)c([N+](=O)[O-])c1 (configuration not stated) | 9 | -25 | 55* | 7 | 4 | 108* | 115* | 84*
